According to ChEMBL document CHEMBL2321773, “Colloidal aggregation causes inhibition of G protein-coupled receptors” (J Med Chem, 2013):
pIC50: −log10 of the molar value. Activity calls are given as the source filed them. The calls are words filed in the database; no cut-off is given here.

Columns and labels:
Vasopressin V2 receptor [1] = target: T1, Vasopressin V2 receptor (Homo sapiens, UniProt P30518); test: Inhibition of vasopressin-stimulated vasopressin V2 receptor in human HTLA cells pre-incubated for 20 mins with Tween-80-treated compound solution measured on day 4 by beta arrestin-recruitment mediated luciferase reporter gene assay; format: cell-based
Outline: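 Transfected HTLA β-arrestin/tTA-luciferase reporter cells were kept serum-free on day 3 and given compound (0.001 nM–100 μM final, pH 7.4 HEPES-HBSS buffer) for 20 min. They were then stimulated with 1 μM vasopressin overnight at 37 °C. Media was removed before day-4 luciferase read; normalized to vehicle/reference, sigmoidal regression.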

Vasopressin V2 receptor [2] = target: T1, Vasopressin V2 receptor; test: Inhibition of vasopressin V2 receptor (unknown origin) assessed as change in intracellular calcium levels incubated with compound treated with Tween-80 by fluorometric analysis; format: functional, cell-based
[3] = target: T2, C-C chemokine receptor type 4 (Homo sapiens, UniProt P51679); test: Inverse agonist activity at CCR4 in human HTLA cells assessed as depression of basal activity incubated for 20 mins by beta arrestin-recruitment mediated luciferase reporter gene assay in absence of CCL22; format: cell-based
T2 sequence (P51679 whole entry): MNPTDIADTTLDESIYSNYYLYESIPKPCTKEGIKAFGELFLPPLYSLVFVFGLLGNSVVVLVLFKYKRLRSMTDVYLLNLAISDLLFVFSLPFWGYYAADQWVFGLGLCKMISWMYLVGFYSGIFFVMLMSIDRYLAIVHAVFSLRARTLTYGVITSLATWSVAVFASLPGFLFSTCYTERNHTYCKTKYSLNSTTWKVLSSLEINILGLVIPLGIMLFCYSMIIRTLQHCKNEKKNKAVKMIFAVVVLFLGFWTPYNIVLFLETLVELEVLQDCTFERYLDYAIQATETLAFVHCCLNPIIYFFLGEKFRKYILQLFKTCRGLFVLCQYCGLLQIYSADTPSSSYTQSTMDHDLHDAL
Outline: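 β-Arrestin recruitment luciferase reporter in transfected HTLA cells without CCL22 agonist. Compounds ranged 0.001 nM to 100 μM final in HBSS/HEPES pH 7.4 buffer, with 20 min exposure in serum-free DMEM. Luminescence read on day 4.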

Vasopressin V2 receptor [4] = target: T1, Vasopressin V2 receptor; test: Inhibition of vasopressin V2 receptor (unknown origin) assessed as change in intracellular calcium levels treated with centrifuged compound solution by fluorometric analysis; format: functional, cell-based
[5] = target: T3, C-C chemokine receptor type 4 (Homo sapiens) (UniProt P51679); test: (§1) Inhibition of CCL22-stimulated CCR4 in human HTLA cells pre-incubated for 20 mins with centrifuged compound solution measured on day 4 by beta arrestin-recruitment mediated luciferase reporter gene assay; format: cell-based
T3 sequence (whole entry): T2 sequence (P51679 whole entry)
Outline: (§2)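 HTLA cells (stable β-arrestin2-TEV protease fusion, tTA-dependent firefly luciferase) transfected by CaPO4 with receptor-V2-tTA construct; next day plated 20 000 cells/well in 1% dialyzed FBS; day 3 serum-free DMEM; compound 0.001 nM–100 μM final in HBSS/20 mM HEPES pH 7.4 for 20 min, then 1 μM agonist overnight, 37 °C; day 4 luminescence after Bright-Glo 30 min; normalized to vehicle and reference; sigmoidal fit.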

[6] = target: T4, C-X-C chemokine receptor type 1 (Homo sapiens) (UniProt P25024); test: Inhibition of CX3CL1-stimulated CX3CR1 in human HTLA cells pre-incubated for 20 mins with centrifuged compound solution measured on day 4 by beta arrestin-recruitment mediated luciferase reporter gene assay
T4 sequence (whole entry): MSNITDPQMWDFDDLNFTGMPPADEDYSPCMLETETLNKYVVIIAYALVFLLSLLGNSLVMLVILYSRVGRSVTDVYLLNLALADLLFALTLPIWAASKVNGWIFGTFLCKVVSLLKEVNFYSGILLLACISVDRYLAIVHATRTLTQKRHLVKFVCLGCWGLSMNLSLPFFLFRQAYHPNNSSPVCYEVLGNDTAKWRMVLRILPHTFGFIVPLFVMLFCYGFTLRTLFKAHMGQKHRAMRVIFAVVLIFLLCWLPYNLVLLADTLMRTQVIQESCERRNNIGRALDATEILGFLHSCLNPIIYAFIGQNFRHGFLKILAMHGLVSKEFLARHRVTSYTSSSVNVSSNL

[7] = Inhibition of AmpC beta lactamase (unknown origin) incubated for 5 mins by UV-Vis spectrophotometric analysis in presence of Triton X-100
Cruzipain [8] = target: T5, Cruzipain (Trypanosoma cruzi, UniProt P25779); test: Inhibition of Trypanosoma cruzi cruzaine using Z-Phe-Arg-aminomethylcoumarin as substrate incubated for 5 mins by spectrofluorimetric analysis in absence of Tween-80
Outline: (§3)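 Cruzain at 0.4 nM final in 0.1 M sodium acetate pH 5.5 with 5 mM DTT and 1% DMSO. Compound preincubated with enzyme for 5 min, then 2.5 μM Z-FR-AMC added. Fluorescence increase (ex 355/em 460 nm) monitored for 5 min. Duplicate wells, two separate experiments. IC50 from variable-slope sigmoidal fit.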

[9] = Inhibition of AmpC beta lactamase (unknown origin) incubated for 5 mins by UV-Vis spectrophotometric analysis in absence of Triton X-100
Cruzipain [10] = target: T5, Cruzipain; test: Inhibition of Trypanosoma cruzi cruzaine using Z-Phe-Arg-aminomethylcoumarin as substrate incubated for 5 mins by spectrofluorimetric analysis in presence of Tween-80; outline: as §3
[11] = Inhibition of AmpC beta lactamase (unknown origin) at 10 uM incubated for 5 mins in presence of vasopressin
Outline: (§4)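 AmpC β-lactamase (1 nM) in 50 mM potassium phosphate pH 7.0 at room temperature; compound at 10 μM final from 10 mM DMSO stock, with or without 5 min preincubation with 1 μM vasopressin; enzyme incubated with sample 5 min, reaction started with 69 μM CENTA; absorbance change at 405 nm followed 2.5 min; quadruplicate.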

[12] = Inhibition of AmpC beta lactamase (unknown origin) at 10 uM incubated for 5 mins; outline: as §4
[13] = target: T2, C-C chemokine receptor type 4; test: Inhibition of CCL22-stimulated CCR4 in human HTLA cells pre-incubated for 20 mins with Tween-80-treated compound solution measured on day 4 by beta arrestin-recruitment mediated luciferase reporter gene assay
Vasopressin V2 receptor [14] = target: T1, Vasopressin V2 receptor; test: Inhibition of vasopressin-stimulated vasopressin V2 receptor in human HTLA cells pre-incubated for 20 mins with centrifuged compound solution measured on day 4 by beta arrestin-recruitment mediated luciferase reporter gene assay
Vasopressin V2 receptor [15] = target: T1, Vasopressin V2 receptor; test: Inhibition of vasopressin-stimulated vasopressin V2 receptor in human HTLA cells pre-incubated for 20 mins measured on day 4 by beta arrestin-recruitment mediated luciferase reporter gene assay; format: cell-based
[16] = target: T2, C-C chemokine receptor type 4; test: Inhibition of CCL22-stimulated CCR4 in human HTLA cells pre-incubated for 20 mins measured on day 4 by beta arrestin-recruitment mediated luciferase reporter gene assay
[17] = target: T2, C-C chemokine receptor type 4; test: as §1; format: cell-based; outline: as §2

T5 sequence (P25779 whole entry): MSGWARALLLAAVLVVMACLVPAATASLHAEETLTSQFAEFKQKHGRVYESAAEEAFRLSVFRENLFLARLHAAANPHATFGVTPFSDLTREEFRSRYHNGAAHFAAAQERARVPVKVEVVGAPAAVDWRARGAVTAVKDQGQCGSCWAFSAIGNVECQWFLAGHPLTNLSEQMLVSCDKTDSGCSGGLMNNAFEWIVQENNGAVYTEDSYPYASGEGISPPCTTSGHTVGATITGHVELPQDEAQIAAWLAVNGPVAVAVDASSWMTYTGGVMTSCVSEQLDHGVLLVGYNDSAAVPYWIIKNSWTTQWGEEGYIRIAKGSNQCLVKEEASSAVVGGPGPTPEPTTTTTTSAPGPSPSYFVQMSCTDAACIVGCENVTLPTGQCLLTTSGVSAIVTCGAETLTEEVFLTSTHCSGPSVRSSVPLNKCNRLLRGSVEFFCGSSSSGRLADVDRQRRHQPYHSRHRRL
T1 sequence (P30518 whole entry): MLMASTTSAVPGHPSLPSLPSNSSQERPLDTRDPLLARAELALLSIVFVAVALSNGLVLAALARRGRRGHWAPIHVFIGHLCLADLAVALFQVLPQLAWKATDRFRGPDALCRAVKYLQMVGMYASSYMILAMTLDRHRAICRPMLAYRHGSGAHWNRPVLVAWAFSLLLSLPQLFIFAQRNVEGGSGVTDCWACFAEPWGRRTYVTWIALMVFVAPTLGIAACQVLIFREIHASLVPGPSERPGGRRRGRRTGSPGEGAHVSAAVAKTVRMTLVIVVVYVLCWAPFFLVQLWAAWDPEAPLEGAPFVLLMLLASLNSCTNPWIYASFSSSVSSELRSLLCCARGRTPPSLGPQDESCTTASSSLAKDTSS

SMILES | inhibition (Vasopressin V2 receptor [2]) | inhibition (Vasopressin V2 receptor [4]) | inhibition [5] | inhibition [6] | pIC50 [7] | pIC50 (Cruzipain [8]) | pIC50 [9] | pIC50 (Cruzipain [10]) | other results
Clc1ccccc1C(c1ccccc1)(c1ccccc1)n1ccnc1 [CLOTRIMAZOLE] | Active | Active | inactive | – | – | – | – | – | inhibition (Vasopressin V2 receptor [1]): inactive; pIC50 [3]: 5.80
O=c1c(O)c(-c2ccc(O)c(O)c2)oc2cc(O)cc(O)c12 | – | – | – | inactive | – | – | – | – | –
O=c1c(-c2ccc(O)cc2)coc2cc(O)cc(O)c12 [GENISTEIN] | – | – | – | – | < 4.00 | 4.08 | 4.78 | < 3.40 | –
O=C1OC(c2cc(I)c(O)c(I)c2)(c2c(I)cc(O)cc2I)c2ccccc21 (stereo not drawn) | Active | Active | inactive | inactive | – | – | – | – | inhibition [11]: 7%; inhibition [12]: 77%
O=c1cc(-c2ccc(O)c(O)c2)oc2cc(O)cc(O)c12 [LUTEOLIN] | – | – | – | – | < 4.00 | 4.56 | 4.66 | 3.81 | –
CCC(C)n1ncn(-c2ccc(N3CCN(c4ccc(OCC5COC(Cn6cncn6)(c6ccc(Cl)cc6Cl)O5)cc4)CC3)cc2)c1=O (stereo not drawn) [ITRACONAZOLE] | Active | Active | – | – | – | – | – | – | pIC50 (Vasopressin V2 receptor [1]): 5.20; pIC50 [13]: 4.90; pIC50 (Vasopressin V2 receptor [14]): 4.92; pIC50 (Vasopressin V2 receptor [15]): 6.10; pIC50 [16]: 6.30; pIC50 [17]: 5.14
